According to ChEMBL document CHEMBL4330085, “Peptidomimetic plasmepsin inhibitors with potent anti-malarial activity and selectivity against cathepsin D” (Eur J Med Chem, 2019):
Activity calls are given as the source filed them. The rule behind the calls is not given here.

How the values were obtained:
[1] = target: Plasmepsin 4 (Plasmodium falciparum, UniProt Q17SB2); assay: Inhibition of Plasmodium falciparum plasmepsin 4 using DABCYL-Glu-Arg-Nle-Phe-Leu-Ser-Phe-Pro-EDANS as substrate preincubated for 30 mins followed by substrate addition and measured every min for 8 to 15 mins by FRET assay
Plasmepsin 4, sequence (Q17SB2 whole entry): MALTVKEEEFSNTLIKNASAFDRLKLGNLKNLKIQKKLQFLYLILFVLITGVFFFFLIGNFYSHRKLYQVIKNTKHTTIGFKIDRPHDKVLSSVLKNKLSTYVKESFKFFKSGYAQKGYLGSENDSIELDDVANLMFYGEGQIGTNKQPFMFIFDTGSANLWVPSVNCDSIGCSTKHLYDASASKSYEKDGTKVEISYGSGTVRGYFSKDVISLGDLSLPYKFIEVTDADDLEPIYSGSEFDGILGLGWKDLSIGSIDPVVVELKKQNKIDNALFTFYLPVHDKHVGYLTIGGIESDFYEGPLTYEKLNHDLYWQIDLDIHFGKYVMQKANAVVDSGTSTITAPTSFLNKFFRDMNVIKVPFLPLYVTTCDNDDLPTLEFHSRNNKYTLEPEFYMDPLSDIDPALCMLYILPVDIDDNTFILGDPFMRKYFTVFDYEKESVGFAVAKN

[2] = target: Cathepsin D (Homo sapiens, UniProt P07339); assay: Inhibition of human cathepsin D using DABCYL-Glu-Arg-Nle-Phe-Leu-Ser-Phe-Pro-EDANS as substrate preincubated for 30 mins followed by substrate addition and measured every min for 8 to 15 mins by FRET assay
Cathepsin D, sequence (P07339 65-162 limits assumed): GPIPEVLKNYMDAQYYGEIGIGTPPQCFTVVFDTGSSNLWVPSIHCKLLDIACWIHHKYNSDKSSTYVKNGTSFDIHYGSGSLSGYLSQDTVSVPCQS
Cathepsin D, sequence (P07339 169-412 limits assumed): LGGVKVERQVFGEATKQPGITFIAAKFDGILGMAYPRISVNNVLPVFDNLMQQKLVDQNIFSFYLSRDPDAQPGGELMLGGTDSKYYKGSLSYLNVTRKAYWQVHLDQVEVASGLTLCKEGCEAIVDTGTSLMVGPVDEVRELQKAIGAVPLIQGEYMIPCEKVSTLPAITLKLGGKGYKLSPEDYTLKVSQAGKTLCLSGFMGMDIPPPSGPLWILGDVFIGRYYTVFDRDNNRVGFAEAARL

[3] = tested on: Plasmodium falciparum; assay: Antimalarial activity against blood stage form of Plasmodium falciparum 3D7 infected in erythrocytes after 96 hrs by SYBR Green I dye-based spectrophotometric analysis; assay type: functional, organism-based; conditions: 3D7, 96 h
Outline: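 P. falciparum blood-stage growth was read by SYBR Green fluorescence after a 96 h incubation (2 erythrocytic cycles). EC50 values came from triplicate samples in 2 separate biological assays, with a reference inhibitor as positive control.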

[4] = target: Plasmepsin I (Plasmodium falciparum, UniProt P39898); assay: Inhibition of Plasmodium falciparum plasmepsin 1 using DABCYL-Glu-Arg-Nle-Phe-Leu-Ser-Phe-Pro-EDANS as substrate preincubated for 30 mins followed by substrate addition and measured every min for 8 to 15 mins by FRET assay
Plasmepsin I, sequence (P39898 whole entry): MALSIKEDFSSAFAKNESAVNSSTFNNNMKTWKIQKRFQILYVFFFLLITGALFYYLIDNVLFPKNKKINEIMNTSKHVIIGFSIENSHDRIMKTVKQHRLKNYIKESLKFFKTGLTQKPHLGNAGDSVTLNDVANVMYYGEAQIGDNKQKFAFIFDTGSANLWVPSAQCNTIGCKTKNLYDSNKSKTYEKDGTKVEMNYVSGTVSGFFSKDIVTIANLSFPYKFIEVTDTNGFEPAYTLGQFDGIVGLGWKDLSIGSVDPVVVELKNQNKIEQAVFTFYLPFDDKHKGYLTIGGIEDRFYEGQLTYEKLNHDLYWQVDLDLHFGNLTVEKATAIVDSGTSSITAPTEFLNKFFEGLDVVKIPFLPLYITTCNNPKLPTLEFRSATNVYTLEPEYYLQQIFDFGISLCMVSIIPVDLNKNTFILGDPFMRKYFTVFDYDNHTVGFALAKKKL

[5] = target: Plasmepsin II (Plasmodium falciparum, UniProt P46925); assay: Inhibition of Plasmodium falciparum plasmepsin 2 using DABCYL-Glu-Arg-Nle-Phe-Leu-Ser-Phe-Pro-EDANS as substrate preincubated for 30 mins followed by substrate addition and measured every min for 8 to 15 mins by FRET assay
Plasmepsin II, sequence (P46925 whole entry): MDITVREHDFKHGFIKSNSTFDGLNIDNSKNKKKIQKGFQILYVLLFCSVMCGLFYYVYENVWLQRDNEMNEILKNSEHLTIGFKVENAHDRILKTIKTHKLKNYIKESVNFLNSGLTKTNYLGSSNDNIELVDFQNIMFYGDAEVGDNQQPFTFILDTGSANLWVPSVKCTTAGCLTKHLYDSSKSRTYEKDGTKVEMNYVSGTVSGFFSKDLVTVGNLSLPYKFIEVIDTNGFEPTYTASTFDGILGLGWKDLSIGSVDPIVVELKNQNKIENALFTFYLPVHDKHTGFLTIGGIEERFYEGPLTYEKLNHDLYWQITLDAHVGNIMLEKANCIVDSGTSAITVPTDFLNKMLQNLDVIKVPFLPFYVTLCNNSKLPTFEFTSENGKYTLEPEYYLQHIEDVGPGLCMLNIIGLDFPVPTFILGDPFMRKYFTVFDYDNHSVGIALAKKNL

[6] = target: Plasmepsin X (Plasmodium falciparum (isolate 3D7)) (UniProt Q8IAS0); assay: Inhibition of Plasmodium falciparum plasmepsin 10-mediated SUB1 maturation and egress assessed as enrichment of SUB1 p54 form level at 10 nM after 8 hrs by Western blot analysis
Plasmepsin X (Plasmodium falciparum (isolate 3D7)), sequence (Q8IAS0 whole entry): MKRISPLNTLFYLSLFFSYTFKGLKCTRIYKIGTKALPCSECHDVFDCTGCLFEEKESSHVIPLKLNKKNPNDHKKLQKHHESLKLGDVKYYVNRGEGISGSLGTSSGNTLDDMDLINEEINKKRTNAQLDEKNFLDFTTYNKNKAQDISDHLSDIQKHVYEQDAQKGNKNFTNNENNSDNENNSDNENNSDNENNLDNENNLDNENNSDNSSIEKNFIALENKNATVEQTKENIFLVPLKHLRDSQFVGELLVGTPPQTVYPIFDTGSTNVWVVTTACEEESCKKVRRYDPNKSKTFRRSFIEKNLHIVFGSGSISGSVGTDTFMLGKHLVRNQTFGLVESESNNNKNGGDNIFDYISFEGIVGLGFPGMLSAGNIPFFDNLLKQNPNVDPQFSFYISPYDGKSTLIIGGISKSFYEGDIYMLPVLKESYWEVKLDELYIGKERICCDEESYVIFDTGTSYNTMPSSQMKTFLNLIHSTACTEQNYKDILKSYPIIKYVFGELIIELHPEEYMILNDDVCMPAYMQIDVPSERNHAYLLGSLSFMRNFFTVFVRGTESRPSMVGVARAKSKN
Outline: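 Synchronous cultures of immature intracellular parasites were exposed for ~8 h to compound at 10 nM. Controls were vehicle (DMSO, 1% v/v) and a cGMP-dependent protein kinase inhibitor at 2 μM. Parasite extracts were analysed by Western blot with anti-SUB1 antibody, scoring the p54 and p47 forms.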

[7] = target: Plasmepsin X (Plasmodium falciparum (isolate 3D7)) (UniProt Q8IAS0); assay: Inhibition of Plasmodium falciparum plasmepsin 10-mediated SUB1 maturation and egress assessed as reduction in SERA5 P50 level at 10 nM by Western blot analysis

Row | Structure (SMILES) | IC50 [1] | IC50 [2] | EC50 [3] | IC50 [4] | IC50 [5] | inhibition [6] | inhibition [7]
1 | COc1cccc(C(C)(C)NC[C@@H](O)[C@H](Cc2ccccc2)NC(=O)c2cc(C(=O)NCC(C)(C)O)cc(N3CCCCC3)c2)c1 | 100 nM | 1660 nM | – | – | – | – | –
2 | COc1cccc(C(C)(C)NC[C@@H](O)[C@H](Cc2ccccc2)NC(=O)c2cc(C(=O)NCCC(F)(F)F)cc(N3CCCCC3)c2)c1 | 24 nM | 580 nM | 2 nM | 2500 nM | 2200 nM | – | –
3 | CCCN(CCC)C(=O)c1cc(C(=O)N[C@@H](Cc2ccccc2)[C@H](O)CNC(C)(C)c2cccc(OC)c2)cc(C(=O)N(CCC)CCC)c1 | 18 nM | 700 nM | 6 nM | 780 nM | 270 nM | – | –
4 | CCCN(CCC)C(=O)c1cc(C#N)cc(C(=O)N[C@@H](Cc2ccccc2)[C@H](O)CNC(C)(C)c2cccc(OC)c2)c1 | 59 nM | 560 nM | – | – | – | – | –
5 | CCCN(CCC)C(=O)c1cc(Cl)cc(C(=O)N[C@@H](Cc2ccccc2)[C@H](O)CNC(C)(C)c2cccc(OC)c2)c1 | 8 nM | 96 nM | – | – | – | – | –
6 | COc1cccc(C(C)(C)NC[C@@H](O)[C@H](Cc2ccccc2)NC(=O)c2cc(C(=O)NCCOC(C)(C)C)cc(N3CCCCC3)c2)c1 | 31 nM | 150 nM | – | – | – | – | –
7 | COc1cccc(C(C)(C)NC[C@@H](O)[C@H](Cc2ccccc2)NC(=O)c2cc(C(=O)NCCO)cc(N3CCCCC3)c2)c1 | 210 nM | 1420 nM | – | – | – | – | –
8 | COc1cccc(C(C)(C)NC[C@@H](O)[C@H](Cc2ccccc2)NC(=O)c2cc(C(=O)NCC(C)(C)C)cc(N3CCCCC3)c2)c1 | 27 nM | 400 nM | 6 nM | 2000 nM | 850 nM | – | –
9 | COCCN(CCOC)C(=O)c1cc(C(=O)N[C@@H](Cc2ccccc2)[C@H](O)CNC(C)(C)c2cccc(OC)c2)cc(N2CCCCC2)c1 | 37 nM | 100 nM | – | – | – | – | –
10 | COc1cccc(C(C)(C)NC[C@@H](O)[C@H](Cc2ccccc2)NC(=O)c2cc(C(=O)NCCN(C)C)cc(N3CCCCC3)c2)c1 | 360 nM | 4800 nM | – | – | – | – | –
11 | COc1cccc(C(C)(C)NC[C@@H](O)[C@H](Cc2ccccc2)NC(=O)c2cccc(C(=O)NCC(C)(C)C)c2)c1 | 76 nM | 3800 nM | 2 nM | 5600 nM | 7100 nM | – | –
12 | CCCN(CCC)C(=O)c1cc(C(=O)N[C@@H](Cc2ccccc2)[C@H](O)CNC(C)(C)c2cccc(OC)c2)cc(C(F)(F)F)c1 | 15 nM | 67 nM | – | – | – | – | –
13 | COCCNC(=O)c1cc(C(=O)N[C@@H](Cc2ccccc2)[C@H](O)CNC(C)(C)c2cccc(OC)c2)cc(N2CCCCC2)c1 | 50 nM | 750 nM | – | – | – | – | –
14 | COc1cccc(C(C)(C)NC[C@@H](O)[C@H](Cc2ccccc2)NC(=O)c2cc(C(=O)N(CC(C)C)CC(C)C)cc(N3CCCCC3)c2)c1 | 500 nM | 1300 nM | – | – | – | – | –
15 | COc1cccc(C(C)(C)NC[C@@H](O)[C@H](Cc2ccccc2)NC(=O)c2cc(C(=O)NCC3CCCCC3)cc(N3CCCCC3)c2)c1 | 90 nM | 150 nM | – | – | – | – | –
16 | COc1cccc(C(C)(C)NC[C@@H](O)[C@H](Cc2ccccc2)NC(=O)c2cc(C(=O)NCc3ccccc3)cc(N3CCCCC3)c2)c1 | 38 nM | 220 nM | – | – | – | – | –
17 | COc1cccc(C(C)(C)NC[C@@H](O)[C@H](Cc2ccccc2)NC(=O)c2cc(C(=O)NCC(C)(C)OC)cc(N3CCCCC3)c2)c1 | 48 nM | 2100 nM | 2 nM | 7400 nM | 5400 nM | – | –
18 | COc1cccc(C(C)(C)NC[C@@H](O)[C@H](Cc2ccccc2)NC(=O)c2cc(C(=O)NCC3CC3)cc(N3CCCCC3)c2)c1 | 30 nM | 760 nM | 1.8 nM | 1800 nM | 500 nM | – | –
19 | CCCN(CCC)C(=O)c1cc(F)cc(C(=O)N[C@@H](Cc2ccccc2)[C@H](O)CNC(C)(C)c2cccc(OC)c2)c1 | 50 nM | 1000 nM | 1.5 nM | 1100 nM | 1100 nM | Active | Active
20 | COc1cccc(C(C)(C)NC[C@@H](O)[C@H](Cc2ccccc2)NC(=O)c2cccc(C(=O)NCCC(F)(F)F)c2)c1 | 150 nM | 4900 nM | 6 nM | 10300 nM | 10400 nM | – | –
21 | CCN(CC)C(=O)c1cc(C(=O)N[C@@H](Cc2ccccc2)[C@H](O)CNC(C)(C)c2cccc(OC)c2)cc(N2CCCCC2)c1 | 14 nM | 250 nM | 1.5 nM | 800 nM | 160 nM | Active | –
22 | CCCN(CCC)C(=O)c1cc(C)cc(C(=O)N[C@@H](Cc2ccccc2)[C@H](O)CNC(C)(C)c2cccc(OC)c2)c1 | 23 nM | 210 nM | – | – | – | – | –
23 | COc1cccc(C(C)(C)NC[C@@H](O)[C@H](Cc2ccccc2)NC(=O)c2cc(C(=O)N(CCC(F)(F)F)CCC(F)(F)F)cc(N3CCCCC3)c2)c1 | 210 nM | 120 nM | – | – | – | – | –
24 | COc1cccc(C(C)(C)NC[C@@H](O)[C@H](Cc2ccccc2)NC(=O)c2cc(C(=O)NCCCO)cc(N3CCCCC3)c2)c1 | 93 nM | 2250 nM | – | – | – | – | –
25 | COc1cccc(C(C)(C)NC[C@@H](O)[C@H](Cc2ccccc2)NC(=O)c2cc(C(=O)N(CCO)CCO)cc(N3CCCCC3)c2)c1 | 68 nM | 270 nM | – | – | – | – | –
26 | COc1cccc(C(C)(C)NC[C@@H](O)[C@H](Cc2ccccc2)NC(=O)c2cc(C(=O)NC(C)(C)CO)cc(N3CCCCC3)c2)c1 | 120 nM | 1460 nM | – | – | – | – | –
27 | COc1cccc(C(C)(C)NC[C@@H](O)[C@H](Cc2ccccc2)NC(=O)c2cc(C(=O)N(C)C)cc(N3CCCCC3)c2)c1 | 87 nM | 500 nM | – | – | – | – | –
28 | CCCN(CCC)C(=O)c1cccc(C(=O)N[C@@H](Cc2ccccc2)[C@H](O)CNC(C)(C)c2cccc(OC)c2)c1 | 58 nM | 1150 nM | 0.3 nM | 3100 nM | 1700 nM | Active | Active
